Test results reported in ChEMBL document CHEMBL4145527, “Targeting polyamine transport in Trypanosoma cruzi” (Eur J Med Chem, 2018).
The source made the active and inactive calls. No cut-off for these calls is given here.

Tests used:
[1] = biological target: T1, Putative amino acid permease/transporter (Trypanosoma cruzi, UniProt D5FGE8); assay: Inhibition of Trypanosoma cruzi Y epimastigotes PAT assessed as reduction in [3H]-putrescine uptake after 10 mins by liquid scintillation counting method
T1 sequence (D5FGE8 whole entry): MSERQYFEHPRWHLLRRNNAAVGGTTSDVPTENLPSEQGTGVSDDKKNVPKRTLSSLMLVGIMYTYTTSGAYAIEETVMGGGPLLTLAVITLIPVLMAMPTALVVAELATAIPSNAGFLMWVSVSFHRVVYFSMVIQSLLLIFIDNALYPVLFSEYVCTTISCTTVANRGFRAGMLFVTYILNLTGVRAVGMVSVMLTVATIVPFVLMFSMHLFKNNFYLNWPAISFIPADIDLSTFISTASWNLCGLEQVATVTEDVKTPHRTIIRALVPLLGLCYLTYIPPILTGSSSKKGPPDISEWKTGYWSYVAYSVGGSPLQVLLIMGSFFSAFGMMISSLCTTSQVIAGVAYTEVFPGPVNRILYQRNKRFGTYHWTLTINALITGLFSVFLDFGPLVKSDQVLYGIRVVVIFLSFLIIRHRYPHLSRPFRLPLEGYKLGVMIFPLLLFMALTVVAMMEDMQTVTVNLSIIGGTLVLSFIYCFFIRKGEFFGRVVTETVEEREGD
In short: (§1)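 Y-strain epimastigotes from BHT culture were washed twice in PBS. 10^7 cells in PBS-2% glucose were given [3H]-putrescine (5 µM) or [3H]-spermidine (15 µM), 0.4 µCi, with inhibitor at 0–30 µM, later narrowed. Incubation was 10 min at 28 °C or 37 °C, stopped with ice-cold buffer and washed; pellets went to scintillation counting. Nonspecific uptake was taken with a 100-fold molar excess of substrate. IC50 was fit by nonlinear regression.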

[2] = biological target: T2, Putative amino acid permease/transporter (Trypanosoma cruzi) (UniProt D5FGE8); assay: Inhibition of Trypanosoma cruzi Y epimastigotes PAT assessed as reduction in [3H]--spermidine uptake up to 30 uM after 10 mins by liquid scintillation counting method; in short: as §1
T2 sequence (whole entry): T1 sequence (D5FGE8 whole entry)

[3] = biological target: T1, Putative amino acid permease/transporter; assay: Inhibition of Trypanosoma cruzi Y epimastigotes PAT assessed as reduction in [3H]--spermidine uptake after 10 mins by liquid scintillation counting method; in short: as §1
Trypanosoma cruzi [4] = assay: Trypanopcidal activity against Trypanosoma cruzi Y epimastigotes after 48 hrs by Neubauer chamber or MTS dye based assay; assay type: functional, organism-based
In short: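 Y-strain epimastigotes, 10^7 cells/well in BHT (pH 7, 10% FCS, hemin), were exposed to 0–100 µM compound at 28 °C for 48 h. Growth was counted in a Neubauer chamber or by MTS. IC50 is 50% viability relative to untreated control, by nonlinear regression; at least triplicate, three independent assays.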

Trypanosoma cruzi [5] = assay: Trypanopcidal activity against Trypanosoma cruzi Y trypamastigotes infected in African green monkey Vero cells treated for 5 days by Neubauer chamber or MTS dye based assay; assay type: functional, organism-based; settings: 120 h
In short: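 VERO cells infected with trypomastigotes were exposed to compound at 0–2.5 µM for five days. Trypomastigote burst was scored after six days of infection. IC50 was obtained by nonlinear regression of dose-response.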

Trypanosoma cruzi [6] = assay: Potentiation of benznidazole-induced trypanopcidal activity against Trypanosoma cruzi Y epimastigotes at 20 uM after 96 hrs by Neubauer chamber or MTS dye based assay; assay type: functional
In short: (§2)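 Epimastigotes were treated with 30 µM benznidazole alone or with 20 µM polyamine conjugate, for up to 96 h at 28 °C. Parasites were counted (Neubauer or MTS) at 24, 48, 72 and 96 h. Potentiation is the fold change in benznidazole potency with versus without the conjugate.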

Trypanosoma cruzi [7] = assay: Trypanopcidal activity against Trypanosoma cruzi Y trypamastigotes after 24 hrs by Neubauer chamber or MTS dye based assay; assay type: functional, organism-based
In short: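 Culture-derived trypomastigotes, 10^6 cells/mL, were held at 37 °C for 24 h with compound at 0–2.5 µM. Motility was checked microscopically, and viability was counted by Neubauer chamber or MTS against untreated controls. IC50 was from logistic nonlinear regression.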

[8] = biological target: T1, Putative amino acid permease/transporter; assay: Inhibition of Trypanosoma cruzi Y trypamastigotes PAT assessed as reduction in [3H]--spermidine uptake after 10 mins by liquid scintillation counting method
In short: (§3)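 Trypomastigotes came from infected VERO cells. 10^7 washed parasites in PBS-2% glucose were given [3H]-putrescine or [3H]-spermidine (0.4 µCi) plus inhibitor for 10 min at 28 °C or 37 °C. The reaction was stopped with ice-cold PBS-glucose, washed and scintillation counted. Background was taken with a 100-fold molar substrate excess. IC50 came from logistic dose-response fit.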

HL-60 = assay: Cytotoxicity against human HL60 cells; assay type: cell-based
Trypanosoma cruzi [9] = assay: Potentiation of benznidazole-induced trypanopcidal activity against Trypanosoma cruzi Y epimastigotes at 20 uM after 48 hrs by Neubauer chamber or MTS dye based assay; assay type: functional; in short: as §2
[10] = biological target: T1, Putative amino acid permease/transporter; assay: Inhibition of Trypanosoma cruzi Y trypamastigotes PAT assessed as reduction in [3H]-putrescine uptake after 10 mins by liquid scintillation counting method; in short: as §3
[11] = Selectivity index, ratio of IC50 for cytotoxicity against African green monkey Vero cells to IC50 for trypanopcidal activity against Trypanosoma cruzi Y trypamastigotes; assay type: toxicity, cell-based; settings: read-out: Ratio IC50
Trypanosoma cruzi [12] = assay: Potentiation of benznidazole-induced trypanopcidal activity against Trypanosoma cruzi Y epimastigotes at 20 uM after 24 hrs by Neubauer chamber or MTS dye based assay; assay type: functional; in short: as §2
Trypanosoma cruzi [13] = assay: Potentiation of benznidazole-induced trypanopcidal activity against Trypanosoma cruzi Y epimastigotes at 20 uM after 72 hrs by Neubauer chamber or MTS dye based assay; assay type: functional; in short: as §2
[14] = biological target: T2, Putative amino acid permease/transporter (Trypanosoma cruzi); assay: Inhibition of Trypanosoma cruzi Y epimastigotes PAT assessed as reduction in [3H]-putrescine uptake up to 30 uM after 10 mins by liquid scintillation counting method; in short: as §1
Vero = assay: Cytotoxicity against African green monkey Vero cells assessed as reduction in cell viability after 24 hrs by crystal violet staining based assay; settings: Chlorocebus sabaeus
In short: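 VERO cells (MEM, 10% heat-inactivated FCS, 37 °C, 5% CO2) were seeded at 10^4 cells/well and treated 24 h with compound at 0–50 µM; PBS served as negative control. Cells were fixed 15 min, stained with 0.5% crystal violet, and absorbance read at 570 nm. IC50 was from nonlinear regression.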

Trypanosoma cruzi [15] = assay: Ratio of IC50 for Trypanosoma cruzi Y epimastigotes to IC50 for Trypanosoma cruzi Y trypamastigotes; assay type: functional
Leishmania amazonensis = assay: Antiparasitic activity against Leishmania amazonensis MHOM/Br/75/Josefa promastigotes by light microscopic method; assay type: functional, organism-based

## Cl.Cl.NCCCCNCc1c2ccccc2cc2ccccc12
[1]
  IC50: 5.02 µM
[2]
  inhibition: Active
[3]
  IC50: 8.78 µM
Trypanosoma cruzi [4]
  IC50: 17 µM
Trypanosoma cruzi [5]
  IC50: 0.52 µM
Trypanosoma cruzi [6]
  fold change (FC): 11.2
Trypanosoma cruzi [7]
  IC50: 0.46 µM
[8]
  IC50: 4.86 µM
HL-60
  IC50: 20 µM
Trypanosoma cruzi [9]
  fold change (FC): 1.9
[10]
  IC50: 4.94 µM
[11]
  selectivity ratio: 12.7
Trypanosoma cruzi [12]
  fold change (FC): 1.5
Trypanosoma cruzi [13]
  fold change (FC): 6.2
[14]
  inhibition: Active
Vero
  IC50: 5.86 µM
Trypanosoma cruzi [15]
  Ratio IC50: 37

## NCCCCNCCCCNCc1c2ccccc2cc2ccccc12
[1]
  IC50: 3.98 µM
[2]
  inhibition: Active
[3]
  IC50: 13.3 µM
[14]
  inhibition: Active

## CCCCCCCCCCCCCCCC(=O)NCCCCC(N)C(=O)NCCCNCCCCNCCCN (centres undefined)
[1]
  IC50: 2.43 µM
[14]
  inhibition: Active

## NCCC(=O)CN
Leishmania amazonensis
  IC50: 144 µM
